For one series, the target named is T1, human NPY1R (Homo sapiens, UniProt P25929).
T1 sequence (P25929 1-384): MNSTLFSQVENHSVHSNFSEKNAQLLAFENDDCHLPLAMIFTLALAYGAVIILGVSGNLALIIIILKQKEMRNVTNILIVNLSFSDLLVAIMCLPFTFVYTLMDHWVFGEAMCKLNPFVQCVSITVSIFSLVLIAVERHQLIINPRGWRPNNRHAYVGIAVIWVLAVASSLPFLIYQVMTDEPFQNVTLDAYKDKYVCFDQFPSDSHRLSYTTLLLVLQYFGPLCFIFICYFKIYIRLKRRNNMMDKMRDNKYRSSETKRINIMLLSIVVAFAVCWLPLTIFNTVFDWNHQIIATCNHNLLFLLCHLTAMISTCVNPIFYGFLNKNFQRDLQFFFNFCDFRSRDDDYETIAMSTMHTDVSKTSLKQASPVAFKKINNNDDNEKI
Briefly: Competitive radioligand binding, membrane preparations, 125I-PYY1–36. To be noted: up to 1 μM.

The next series has as its system male NMRI mice. The series is described as follows: Acute food intake in lean mice. The format is in vivo, mouse. In a few lines:
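Males, 5 weeks old on arrival, 4/cage, lights off 3 PM, chow ad libitum. Randomised by bodyweight (n = 7–8/group) with a vehicle group (50 mM phosphate pH 7.0, 5% mannitol; 5 mL/kg). Fasted from 6 h before night, dosed SC once 1 h before dark. Hourly food intake over 24 h as % of vehicle mean. ED50 by nonlinear fit.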

Another series relates to diet-induced obese mice. Briefly: Subchronic, repeated dose study in diet-induced obese mice. The series is classed as in vivo, mouse. Conditions: DIO mice.
The test system of another series is male C57BL/6JRj mice. The series is described as follows: Acute gastric emptying in lean mice. The format is in vivo, mouse. An outline of the steps:
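Males aged 9–10 weeks were fasted 8.5 h, then a basal blood glucose sample was taken for randomisation. After a further 30 min fast they got one SC dose. At 3 h, glucose 2 g/kg plus acetaminophen 100 mg/kg was gavaged (10 mL/kg). Blood acetaminophen and glucose were measured pre-load (20 min) and at 10, 30 and 60 min post-load. Gastric emptying was read as change in acetaminophen exposure.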

The subject of another series is cynomolgus monkeys. Briefly: Cardiovascular study in cynomolgus monkeys. Conditions: subcutaneous supratherapeutic doses. The series is classed as in vivo, cynomolgus monkey.
Series [1] has as its system Diet-induced obese (DIO) male C57BL6/J mice. Briefly: 3D whole-brain c-Fos imaging. The format is in vivo, mouse. To be noted: 8 nmol/kg, 4 h after dosing. An outline of the steps: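 Perfused 4 h post-dose. Brains were c-Fos immunolabelled, iDISCO+-cleared and imaged whole by light-sheet microscopy. c-Fos+ cells were atlas-mapped and counted per region, with region-wise statistics against vehicle.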

Series [2] in a line: Pharmacokinetic study in mice. The format is in vivo. Conditions: male, NMRI, mouse, plasma, sc, 30 nmol/kg. An outline of the steps:
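Male NMRI mice got a single dose of 30 nmol/kg, IV (N = 2) or SC (N = 3), in 50 mM phosphate pH 7.0 with 5% mannitol at 5 mL/kg. Plasma was sampled at several times after dosing, stored at -20 °C, and quantified by LC-MS/MS.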

The target of another series is human NPY4R (Homo sapiens, UniProt P50391). The series is described as follows: Competitive radioligand binding, membrane preparations, 125I-PP. Conditions: up to 1 μM.
human NPY4R, sequence (P50391 whole entry): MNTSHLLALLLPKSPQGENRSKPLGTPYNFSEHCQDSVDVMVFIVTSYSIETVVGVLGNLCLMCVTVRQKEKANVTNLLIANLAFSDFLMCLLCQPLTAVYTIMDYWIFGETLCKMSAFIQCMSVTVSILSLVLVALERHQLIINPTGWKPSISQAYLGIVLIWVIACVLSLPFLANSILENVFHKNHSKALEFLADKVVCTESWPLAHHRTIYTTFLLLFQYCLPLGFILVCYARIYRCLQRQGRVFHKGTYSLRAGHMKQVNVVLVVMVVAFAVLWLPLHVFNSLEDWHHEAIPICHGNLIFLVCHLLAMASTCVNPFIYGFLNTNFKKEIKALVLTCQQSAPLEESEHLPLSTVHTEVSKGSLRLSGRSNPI
Series [3] can be described thus: Pharmacokinetic study in dogs. Conditions: male, beagle, dog, plasma, sc, 5 nmol/kg. The series is classed as in vivo. An outline of the steps:
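Male beagles were dosed once, IV 1.25 nmol/kg (N = 2) or SC 5 nmol/kg (N = 3). Plasma was sampled at several times after dosing, stored at -20 °C, and assayed by LC-MS/MS.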

The test system of series [4] is Chow-fed male C57BL/6JRj mice. The series is described as follows: 3D whole-brain imaging by light-sheet fluorescence microscopy. The series is classed as in vivo, mouse. Conditions: single s.c. dose 100 nmol/kg; SFO, AP, ME, choroid plexus, ARH. In a few lines: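 Chow-fed males (n = 8/group) got one SC dose of unlabelled test compound or a Cy5-labelled analogue (Lys10), each 100 nmol/kg, and were killed at 6 h. Competition group: unlabelled 100 nmol/kg SC at 0, 8 and 24 h, labelled analogue 1 h later, killed after 1 h. Tongue was positive control. Tissue was perfusion-fixed, cleared and light-sheet imaged, giving atlas-aligned regional mean fluorescence (CVOs, ARH).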

A further series concerns the target human NPY2R (human) (UniProt P49146). Briefly: radioligand binding.

Numbered stars: 1 amine (or outer) side, 2 acyl side, 3 side chain; on linkers, the order of the positions; unused ones are H or OH. Side chains are listed from the residue outwards. Peptide text beside a SMILES is read from it. * marks the point of attachment. Cy5(nonsulfonated) = CN1C(=CC=CC=CC2=[N+](CCCCCC(=O)*)c3ccccc3C2(C)C)C(C)(C)c2ccccc21; C18 diacid = O=C(O)CCCCCCCCCCCCCCCCC(=O)*; γGlu = O=C(O)[C@H](CCC(=O)[*:2])N[*:1]; Isovaleryl = CC(C)CC(=O)*; AEEA = NCCOCCOCC(=O)O

human NPY2R (human), sequence (P49146 whole entry): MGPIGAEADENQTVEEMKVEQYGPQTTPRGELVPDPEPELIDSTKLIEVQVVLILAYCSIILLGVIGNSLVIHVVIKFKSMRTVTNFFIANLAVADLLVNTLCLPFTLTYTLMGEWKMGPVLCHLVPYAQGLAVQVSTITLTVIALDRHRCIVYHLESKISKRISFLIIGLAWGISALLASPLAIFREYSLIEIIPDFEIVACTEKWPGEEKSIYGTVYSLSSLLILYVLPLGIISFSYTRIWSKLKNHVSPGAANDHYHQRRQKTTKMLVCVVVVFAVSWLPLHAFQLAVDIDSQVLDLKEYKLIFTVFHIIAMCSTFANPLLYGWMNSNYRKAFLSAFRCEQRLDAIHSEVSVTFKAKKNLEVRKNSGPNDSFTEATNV

`CC[C@H](C)[C@H](NC(=O)[C@H](CCC(=O)O)NC(=O)[C@H](CCC(=O)O)NC(=O)[C@@H]1CCCN1C(=O)[C@H](CO)NC(=O)[C@H](C)NC(=O)[C@H](CC(=O)O)NC(=O)[C@H](CCC(=O)O)NC(=O)[C@H](CCC(=O)O)NC(=O)[C@@H]1CCCN1C(=O)[C@H](CCCCNC(=O)COCCOCCNC(=O)COCCOCCNC(=O)CC[C@H](NC(=O)CCCCCCCCCCCCCCCCC(=O)O)C(=O)O)NC(=O)[C@H](C)NC(=O)[C@@H]1CCCN1C(=O)[C@H](C)NC(=O)CC(C)C)C(=O)N[C@@H](CCC(N)=O)C(=O)N[C@@H](CCCNC(=N)N)C(=O)N[C@@H](Cc1ccc(O)cc1)C(=O)N[C@@H](Cc1ccc(O)cc1)C(=O)N[C@H](C(=O)N[C@@H](CO)C(=O)N[C@@H](CC(C)C)C(=O)N[C@@H](CCCNC(=N)N)C(=O)N[C@@H](Cc1c[nH]cn1)C(=O)N[C@@H](Cc1ccc(O)cc1)C(=O)N[C@@H](Cc1ccc(O)cc1)C(=O)N[C@@H](CC(N)=O)C(=O)N[C@@H](Cc1c[nH]c2ccccc12)C(=O)N[C@@H](CC(C)C)C(=O)N[C@H](C(=O)N[C@@H](CCCNC(=N)N)C(=O)N[C@@H](CCC(N)=O)C(=O)N[C@@H](CCCNC(=N)N)C(=O)N[C@@H](Cc1ccc(O)cc1)C(N)=O)[C@@H](C)O)C(C)C` [BI 1820237]: the “binding to human NPY subtype 1” value on human NPY1R is “no binding was detected”. Also, the “Emax, inhibition of food intake over 24 h” value in the series on male NMRI mice (at the maximal tested dose of 100 nmol/kg) is recorded as around 85%. For the same compound, the “ED50, inhibition of food intake over 24 h” value in the series with male NMRI mice (single subcutaneous dose) amounted to 14 nmol/kg. Also, the “weight of the epididymal adipose tissue compared with the vehicle group” value in the series on diet-induced obese mice (study end, BI 1820237 1 nmol/kg alone or with survodutide 7.5 nmol/kg) is reported as “did not reduce”. Besides, the “food intake reduction on Day 1, 24 h post-dosing” value was found to be 18% with diet-induced obese mice (3 nmol/kg once daily s.c.), 59% with diet-induced obese mice (10 nmol/kg once daily s.c.), 71% in the series with diet-induced obese mice (30 nmol/kg once daily s.c.) and 56% in the series with diet-induced obese mice (100 nmol/kg once daily s.c.). Also, the “maximal bodyweight-lowering effect (reduction)” value in the series on diet-induced obese mice (30 nmol/kg at Day 5 of dosing) amounted to 9%. In the series on diet-induced obese mice (30 nmol/kg once daily, 4 weeks), the “bodyweight reduction at the end of the study (non-significant)” value is on record as 2%. In addition, the “food intake after 4–5 days of dosing” value is recorded as “higher than the food intake in the vehicle group” in the series on diet-induced obese mice (100 nmol/kg once daily); “returned to the level of the vehicle-treated group” with diet-induced obese mice (3, 10 and 30 nmol/kg once daily). Moreover, the “effect on bodyweight at the end of the study” value with diet-induced obese mice (other doses (3, 10, 100 nmol/kg) once daily, 4 weeks) was “no effect”. Also, the “ED50, reduction of gastric emptying” value in the series with male C57BL/6JRj mice (lean mice, single dose, acetaminophen exposure) was around 2 nmol/kg. In addition, the Glucose excursion result with male C57BL/6JRj mice (oral glucose 2 g/kg, same experiment) is listed as “not affected”. The emesis entry with cynomolgus monkeys was “induced emesis”. Further, the “whole-brain c-Fos expression compared with vehicle” value in [1] is on record as “little or no difference”. For the same compound, the Tmax in series [2] came out at 3 h. Moreover, the “binding to human NPY subtype 4” value on human NPY4R is given as “no binding was detected”. Further, in series [3], the MRT amounted to 103 h.
`CC[C@H](C)[C@H](NC(=O)[C@H](CCC(=O)O)NC(=O)[C@H](CCC(=O)O)NC(=O)[C@@H]1CCCN1C(=O)[C@H](CO)NC(=O)[C@H](C)NC(=O)[C@H](CC(=O)O)NC(=O)[C@H](CCCCNC(=O)CCCCC[N+]1=C(C=CC=CC=C2N(C)c3ccccc3C2(C)C)C(C)(C)c2ccccc21)NC(=O)[C@H](CCC(=O)O)NC(=O)[C@@H]1CCCN1C(=O)[C@H](CCCCNC(=O)COCCOCCNC(=O)COCCOCCNC(=O)CC[C@H](NC(=O)CCCCCCCCCCCCCCCCC(=O)O)C(=O)O)NC(=O)[C@H](C)NC(=O)[C@@H]1CCCN1C(=O)[C@H](C)NC(=O)CC(C)C)C(=O)N[C@@H](CCC(N)=O)C(=O)N[C@@H](CCCNC(=N)N)C(=O)N[C@@H](Cc1ccc(O)cc1)C(=O)N[C@@H](Cc1ccc(O)cc1)C(=O)N[C@H](C(=O)N[C@@H](CO)C(=O)N[C@@H](CC(C)C)C(=O)N[C@@H](CCCNC(=N)N)C(=O)N[C@@H](Cc1c[nH]cn1)C(=O)N[C@@H](Cc1ccc(O)cc1)C(=O)N[C@@H](Cc1ccc(O)cc1)C(=O)N[C@@H](CC(N)=O)C(=O)N[C@@H](Cc1c[nH]c2ccccc12)C(=O)N[C@@H](CC(C)C)C(=O)N[C@H](C(=O)N[C@@H](CCCNC(=N)N)C(=O)N[C@@H](CCC(N)=O)C(=O)N[C@@H](CCCNC(=N)N)C(=O)N[C@@H](Cc1ccc(O)cc1)C(N)=O)[C@@H](C)O)C(C)C` [BI 3005788] (Isovaleryl-APAK([AEEA-AEEA-γGlu-C18 diacid])PEK(Cy5(nonsulfonated))DASPEEIQRYYVSLRHYYNWLTRQRY-NH2; N-terminus and C-terminus assumed): the “lowering of food intake up to 6 h post-dosing” value in the series on male NMRI mice (acute dose 100 nmol/kg, Fig. S3a–b) is given as “comparable with BI 1820237 dosed at 30 nmol/kg”. For the same compound, the “fluorescence signal distribution in the mouse brain” value in [4] was “accumulated in 5 circumventricular organs”.
For the compound BI 1820237 (peptide), the Ki with human NPY2R (human) was found to be 0.82 nM.
With survodutide [reference compound], in the series on diet-induced obese mice (after 28 days, survodutide 7.5 nmol/kg), the “bodyweight lowering versus baseline” value came out at 17%. Further, the “bodyweight lowering compared with the vehicle group” value in the series on diet-induced obese mice (after 28 days, survodutide 7.5 nmol/kg alone or with 1 nmol/kg BI 1820237) is given as 21%. The lean mass entry in the series on diet-induced obese mice (survodutide alone, or with 3 nmol/kg BI 1820237 at study start or 1 nmol/kg at Day 8) is given as “No significant change”.

The values above are taken from paper PMC12311552 (Molecular Metabolism, 2025).
